The source of these data is ChEMBL document CHEMBL1122182, “Structure-activity studies on the C-terminal amide of substance P” (1982).

Common to all, as to assay type: functional
The species named for experiment [1] is Cavia porcellus. As to the kind of experiment: In vitro (pD2) the negative log of the dose which causes half-maximal contraction was measured in guinea pig ileum. An outline of the steps:
(§1)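 Contraction of isolated guinea pig ileum. Peptide solutions were prepared and used the same day, then discarded. Responses were expressed as pD2, intrinsic activity (αE) and relative affinity.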

The next experiment relates to Rattus norvegicus. Nature of the experiment: In vivo relative blood pressure potency was measured in rat.
Experiment [2] is filed under the species Cavia porcellus. Nature of the experiment: In vitro intrinsic activity was measured in guinea pig ileum. The gist of the method:
as §1

The species entered for experiment [3] is Cavia porcellus. As to the kind of experiment: In vitro relative affinity was measured in guinea pig ileum. The gist of the method:
as §1

Where a SMILES comes first, the peptide text is derived from it. [ ]: non-standard residue; d: D form. The star is where a group is joined. Nle = CCCC[C@H](N)C(=O)O; NEt2 = CCN(CC)*; X1 = CN(C)N*; NHNH2 = NN* Some results are limits rather than exact numbers.

In the case of `CSCC[C@H](NC(=O)[C@H](CC(C)C)NC(=O)CNC(=O)[C@H](Cc1ccccc1)NC(=O)[C@H](Cc1ccccc1)NC(=O)[C@H](CCC(N)=O)NC(=O)[C@@H](N)CCC(N)=O)C(N)=O` (H-QQFFGLM-NH2), in the experiment filed under Cavia porcellus [1], the pD2 is recorded as 8.77. Further, in the experiment on Rattus norvegicus, the RBP is on record as 100%. The compound also registered an Activity in the experiment filed under Cavia porcellus [2] of 1. Besides, the RA in the experiment listed under Cavia porcellus [3] was 100%.
In the experiment listed under Cavia porcellus [1], `CNC(=O)[C@H](CCSC)NC(=O)[C@H](CC(C)C)NC(=O)CNC(=O)[C@H](Cc1ccccc1)NC(=O)[C@H](Cc1ccccc1)NC(=O)[C@H](CCC(N)=O)NC(=O)[C@@H](N)CCC(N)=O` (H-QQFFGLM-NHMe) had a pD2 of 6.77. In the experiment on Rattus norvegicus, the RBP is listed as 5%. The same compound gave an Activity in the experiment filed under Cavia porcellus [2] of 0.85. Also, the RA in the experiment filed under Cavia porcellus [3] came out at 1%.
Taken in the same sequence, the figures for `CSCC[C@H](NC(=O)[C@H](CC(C)C)NC(=O)CNC(=O)[C@H](Cc1ccccc1)NC(=O)[C@H](Cc1ccccc1)NC(=O)[C@H](CCC(N)=O)NC(=O)[C@@H](N)CCC(N)=O)C(=O)NN` (H-QQFFGLM-NHNH2) were 6.8, 0.4%, 1 and 1%.
In the experiment with Rattus norvegicus, `CSCC[C@H](NC(=O)[C@H](CC(C)C)NC(=O)CNC(=O)[C@H](Cc1ccccc1)NC(=O)[C@H](Cc1ccccc1)NC(=O)[C@H](CCC(N)=O)NC(=O)[C@@H](N)CCC(N)=O)C(=O)N(C)C` (H-QQFFGLM-NMe2) gave an RBP of 0.2%. The RA in the experiment listed under Cavia porcellus [3] is on record as below 0.01%.
With `COC(=O)[C@H](CCSC)NC(=O)[C@H](CC(C)C)NC(=O)CNC(=O)[C@H](Cc1ccccc1)NC(=O)[C@H](Cc1ccccc1)NC(=O)[C@H](CCC(N)=O)NC(=O)[C@@H](N)CCC(N)=O` (H-QQFFGLM-OMe), the pD2 in the experiment listed under Cavia porcellus [1] came out at 7.3. Moreover, in the experiment on Rattus norvegicus, the RBP amounted to 1%. Besides, the Activity in the experiment filed under Cavia porcellus [2] was determined as 1. Moreover, in the experiment filed under Cavia porcellus [3], the RA amounted to 3.37%.
In the experiment filed under Cavia porcellus [1], `CSCC[C@H](NC(=O)[C@H](CC(C)C)NC(=O)CNC(=O)[C@H](Cc1ccccc1)NC(=O)[C@H](Cc1ccccc1)NC(=O)[C@H](CCC(N)=O)NC(=O)[C@@H](N)CCC(N)=O)C(=O)NN(C)C` (H-QQFFGLM-X1) gave a pD2 of 6.6. In the experiment with Rattus norvegicus, this compound showed an RBP below 0.05%. In the experiment listed under Cavia porcellus [3], this compound returned an RA of 0.53%.
Take `CCCC[C@H](NC(=O)[C@H](CC(C)C)NC(=O)CNC(=O)[C@H](Cc1ccccc1)NC(=O)[C@H](Cc1ccccc1)NC(=O)[C@H](CCC(N)=O)NC(=O)[C@@H](N)CCC(N)=O)C(=O)N(CC)CC` (H-QQFFGL[Nle]-NEt2): in the experiment listed under Cavia porcellus [1], the pD2 turned out to be 6.03. In the experiment on Rattus norvegicus, this compound gave an RBP of 0.2%. Also, the Activity in the experiment listed under Cavia porcellus [2] came to 1. Besides, the RA in the experiment filed under Cavia porcellus [3] turned out to be 1.3%.
Compound `CCCC[C@H](NC(=O)[C@H](CC(C)C)NC(=O)CNC(=O)[C@H](Cc1ccccc1)NC(=O)[C@H](Cc1ccccc1)NC(=O)[C@H](CCC(N)=O)NC(=O)[C@@H](N)CCC(N)=O)C(N)=O` (H-QQFFGL[Nle]-NH2) had a pD2 in the experiment listed under Cavia porcellus [1] of 7.93. For the same compound, the Activity in the experiment listed under Cavia porcellus [2] is reported as 1.
With `CCCC[C@H](NC(=O)[C@H](CC(C)C)NC(=O)CNC(=O)[C@H](Cc1ccccc1)NC(=O)[C@H](Cc1ccccc1)NC(=O)[C@H](CCC(N)=O)NC(=O)[C@@H](N)CCC(N)=O)C(=O)NN` (H-QQFFGL[Nle]-NHNH2), the pD2 in the experiment listed under Cavia porcellus [1] came out at 6.63. This compound displayed an RBP in the experiment with Rattus norvegicus of 5.2%. The compound also came in with an Activity in the experiment filed under Cavia porcellus [2] of 1. In the experiment listed under Cavia porcellus [3], this compound displayed an RA of 5%.
Turning to `CCCC[C@H](NC(=O)[C@H](CC(C)C)NC(=O)CNC(=O)[C@H](Cc1ccccc1)NC(=O)[C@H](Cc1ccccc1)NC(=O)[C@H](CCC(N)=O)NC(=O)[C@@H](N)CCC(N)=O)C(=O)O` (H-QQFFGL[Nle]-OH), the pD2 in the experiment filed under Cavia porcellus [1] is recorded as 6.34. Further, the RBP in the experiment with Rattus norvegicus amounted to 1.5%. In the experiment filed under Cavia porcellus [2], the Activity was determined as 1. For the same compound, in the experiment listed under Cavia porcellus [3], the RA is on record as 2.6%.
Taken in the same sequence, the figures for `CCCC[C@H](NC(=O)[C@H](CC(C)C)NC(=O)CNC(=O)[C@H](Cc1ccccc1)NC(=O)[C@H](Cc1ccccc1)NC(=O)[C@H](CCC(N)=O)NC(=O)[C@@H](N)CCC(N)=O)C(=O)OC` (H-QQFFGL[Nle]-OMe) were 6.47, 1.5%, 1 and 3.5%.
